This is a sample that favours compounds with a hit; in the whole collection about 1.4% have one here.
TDP2 absorb = blocks human TDP2 phosphodiesterase activity | O95551 | 370,000 compounds, 0.34% hits | inhibition, % at 12.8 µM | recombinant TDP2, T5PNP hydrolysis, p-nitrophenol absorbance 415 nm;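 active means inhibition above the mean of all tested compounds plus 3 SD, set per campaign, cut at about 25% in these data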;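 further: 0% = DMSO with enzyme and 100% = buffer with substrate but no TDP2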
Target sequence (O95551 whole entry, looked up): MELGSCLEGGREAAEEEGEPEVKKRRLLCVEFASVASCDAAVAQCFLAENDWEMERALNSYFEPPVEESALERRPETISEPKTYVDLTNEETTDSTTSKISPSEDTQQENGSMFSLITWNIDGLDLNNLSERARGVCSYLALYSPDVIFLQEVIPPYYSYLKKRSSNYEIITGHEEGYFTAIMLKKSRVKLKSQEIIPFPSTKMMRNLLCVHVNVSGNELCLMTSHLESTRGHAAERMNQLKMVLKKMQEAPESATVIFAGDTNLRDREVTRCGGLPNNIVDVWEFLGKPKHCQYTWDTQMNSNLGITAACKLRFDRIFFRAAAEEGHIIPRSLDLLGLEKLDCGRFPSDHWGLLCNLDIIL
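test system = human TDP2 enzyme | input = TDP2 enzyme at 120 nM final | medium = 50 mM Tris-HCl pH 7.5 with Mg2+, KCl, DTT, BSA | also added = T5PNP substrate, 5 mM | times = 2 h at 37 °C | technique = epi absorbance | benchmarks = high control without enzyme, low control DMSO plus TDP2 | replication = each compound tested once, singlicate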
GSTO1 counter = counter-screen for RBBP9 inhibitors: inhibitors of human GSTO1; recombinant GSTO1, activity-based probe fluorescence polarization; inhibition, % at 5.96 µM; AID 1974; 300,000 compounds, 1.1% hits;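 active means inhibition above the campaign mean inhibition plus 3 SD, cut at about 35% in these data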;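 further: 0% = GSTO1-1 with DMSO and 100% = wells lacking GSTO1-1 enzyme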
Target sequence (P78417 whole entry, looked up): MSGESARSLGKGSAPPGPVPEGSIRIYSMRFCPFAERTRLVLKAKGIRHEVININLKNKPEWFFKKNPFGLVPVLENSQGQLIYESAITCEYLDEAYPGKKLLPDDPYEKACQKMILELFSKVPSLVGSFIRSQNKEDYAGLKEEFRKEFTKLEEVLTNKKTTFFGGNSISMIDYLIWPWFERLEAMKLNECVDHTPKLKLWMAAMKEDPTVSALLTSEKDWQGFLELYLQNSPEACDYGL
PAD4 inh = inhibitors of human PAD4 | Q9UM07 | recombinant PAD4, RCA probe fluorescence polarization | inhibition, % at 6.36 µM | 330,000 compounds, 0.41% hits | AID 485272;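 active means percent inhibition above a cutoff equal to the mean of all tested compounds plus 3 SD, cut at about 15% in these data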;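 further: 0% = PAD4 with RCA probe and DMSO and 100% = probe without PAD4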
Fh CTSL1 inh = blocks F. hepatica cathepsin L1 in PFM18AAP counter-screen; inhibition, % at 5.96 µM; recombinant F. hepatica cathepsin L1, Z-Leu-Arg-MCA fluorescence; 300,000 compounds, 0.49% hits; AID 1906;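 active means inhibition above the mean of all tested compounds plus 3 SD, set per screening campaign, cut at about 17% in these data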;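 further: 0% = plate median of test compound wells and 100% = 1 µM Z-Phe-Ala-diazomethylketone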
* hit, by the source's call; · = no result shown; ! = not active in a repeat.

SMILES	TDP2 absorb	GSTO1 counter	PAD4 inh	Fh CTSL1 inh
O=S(=O)(O)c1cccc2cccc(Nc3ccccc3)c12	13	38*	2	8
CN1[C@H](Cc2ccccc2)COc2cccc(N3CCCC3)c2S1(=O)=O	3	·	·	·
COc1cc(OC)cc(C(=O)N[C@H](C(=O)OCC(=O)Nc2cccc(F)c2)C(C)C)c1	-10	6	-1	-39
CSc1nncc(/C(C)=N\Nc2cccc(C)c2)n1	-14	23	-4	2
Cc1cccc(NC(=O)[C@@H]2CC(=O)O[C@@H]2c2ccccc2)c1C	-2	·	·	·
COc1ccc(CN(CCN2CCOCC2)C(=O)c2cc(F)ccc2F)cc1OC	7	·	·	·
CCCOc1ccc(N2C(=O)CC(N(CCCO)C(=O)CC)C2=O)cc1 (stereo unspecified)	1	-2	4	1
COC(=O)/C=C1\Nc2ccc(Cl)cc2C(=O)NC1=O	-4	·	·	·
CC(C)C(NC(=O)c1ccco1)C(=O)NCC(c1ccco1)N1CCCCC1 (stereo unspecified)	2	-2	1	79*
Cc1cc(C)cc(OCCCN2CCC(C(O)(c3ccccc3)c3ccccc3)CC2)c1	-1	·	·	·
COc1ccc(NC(=O)c2cccnc2NCCc2ccccc2)cc1	-8	-1	-2	44*
CCc1ccccc1N=Nc1c(N)[nH]n(-c2ccccc2)c1=O	-3	·	·	·
NS(=O)(=O)c1ccc(NC(=O)CSc2nc3ccccc3c(=O)n2-c2ccc(Br)cc2)cc1	-10	·	·	·
Cc1ccc(CN2CCCCC(NC(=O)C(C)(C)C)C2=O)cc1 (stereo unspecified)	-3	·	·	·
COC(=O)C1=C(C)N(Cc2ccc(C)cc2)C(=O)/C1=C\c1ccc(O)c(OC)c1	3	34	-6	2
COC(=O)CCC(=O)OC1(C)C(=O)C2=CN(CCc3c[nH]c4ccccc34)C(c3ccc(OC)cc3)=CC2=C(Br)C1=O (stereo unspecified)	·	21	-7	-4
Cc1nc(Cl)c(C(=O)NCc2ccccc2)c(C)c1Cl	-1	6	2	-6
CCNc1cc(=O)n(C)c(=O)n1C	-6	-12	-6	-1
CCNc1nc(NCC)nc(N/N=C/c2ccc(N(C)C)cc2)n1	8	7	6	14
COC(=O)c1ccc(Cn2ccc3ccc(-c4ccc5ccn(Cc6ccc(OC)cc6)c5c4)cc32)cc1	-11	·	·	·
O=C(COC(=O)c1cc2ccccc2oc1=O)Nc1ccc(F)cc1F	9	-10	-6	31*
COc1ccc(-c2c(Cc3ccccc3)nc(NC(=O)c3ccccc3F)n2C)cc1	2	·	·	·
Cc1nn(Cc2ccccc2)c2c1C(c1cccc(Cl)c1)C(C#N)=C(N)O2 (stereo unspecified)	9	6	-1	-3
COc1ccc(NC(=O)c2ccc([N+](=O)[O-])s2)c([N+](=O)[O-])c1	-4	55*	-1	5
N#CC1=C(N)C(C#N)(C#N)C2(C(=O)Nc3ccccc32)C2CCCC=C12 (stereo unspecified)	-2	18	-8	20*
SMILES	TDP2 absorb	GSTO1 counter	PAD4 inh	Fh CTSL1 inh
O=C(NC1CCCCC1)c1cc([N+](=O)[O-])ccc1N1CCCC1	-5	4	-2	34*
Cc1cc(C)n(Cc2ccc(C(=O)N/N=C/c3ccc(-c4ccc([N+](=O)[O-])cc4)o3)o2)n1	-17	36*	-7	-1
Cc1cc2c(C)cc(=O)[nH]c2cc1NC(=O)CCl	-4	71*	-2	3
NCCCS(=O)(=O)O	7	1	4	19*!
O=C(CCS(=O)(=O)c1ccccc1)N(CCCN1CCOCC1)c1nc2ccccc2s1	23	-1	-4	47*
CC(=O)c1cc(-c2ccc(Cl)c(C(F)(F)F)c2)c(=O)n2c1CCC2	12	·	·	·
O=C(CCn1c(=O)oc2cc(Cl)ccc21)Nc1ccc(O)cc1	-11	7	0	7
CCOC(=O)[C@]12CCCC=C1N(CCCOC)C(=O)[C@@H]2CC(=O)NCCCCc1ccccc1	1	·	·	·
CCCCCCCCN1C(=O)[C@H](CC(=O)N2CCCCC2)C[C@@]2(C(=O)OC)CC(C)(C)CC=C12	-11	·	·	·
O=C(NCCN1CCOCC1)/C(=C\c1ccccc1Cl)NC(=O)c1ccccc1	12	0	-10	19*
O=C(COC(=O)c1ccc([N+](=O)[O-])s1)Nc1ncc(C(F)(F)F)cc1Cl	19	26	-12	34*
Cc1cc(C(=O)OCCCN(C)C2CN(Cc3cn(Cc4ccccc4C(F)(F)F)nn3)S(=O)(=O)C2)no1 (stereo unspecified)	3	·	·	·
O=c1cc(C(F)(F)F)nc(-n2[nH]c3c(c2=O)CCCC3)[nH]1	-6	40*	-6	-3
CC1CCCCN1S(=O)(=O)c1cnc(Cl)c(Br)c1 (stereo unspecified)	-1	71*	-4	-4
COc1ccc(C2NC(=O)c3ccccc3N2)cc1COc1ccc(NC(C)=O)cc1 (stereo unspecified)	11	·	·	·
CCc1ccc(C(=O)CSc2nc3cc(S(=O)(=O)N4CCOCC4)ccc3n2CC)cc1	-10	36*	0	0
COC(=O)CCC1NC(=O)C(Cc2c[nH]c3ccccc23)NC(=O)C2CC(=O)OC(C)C(NC(=O)C(C)NC(=O)C3CCCN3C(=O)C3CCCN3C(=O)C(C)NC(C)=O)C(=O)NC(CC(C)C)C(=O)NC(CCCCNC(=O)CCC(C(=O)NC(Cc3ccc(O)cc3)C(=O)O)NC1=O)C(=O)NC(Cc1c[nH]c3ccccc13)C(=O)N1CCCC1C(=O)NC(CO)C(=O)N2 (stereo unspecified)	3	·	·	·
COc1ccc(CCn2c(NN=C(C)C)nc3c2c(=O)[nH]c(=O)n3C)cc1	-2	46*	-3	6
CCc1ccccc1-c1cc(C(C)=O)c2n(c1=O)CCC2	-1	·	·	·
Cc1c(N=C2C=C(Br)C(=O)C(Br)=C2)c(=O)n(-c2ccccc2)n1C	61*	·	·	·
O=S(=O)(Nc1ccc(NS(=O)(=O)c2ccccc2)c2ccccc12)c1ccccc1	-9	·	·	·
Oc1ccc(NCc2cccc(OCc3ccc(F)cc3)c2)cc1	14	77*	-2	-4
CCNC(=S)N=Nc1c(O)[nH]c2ccc([N+](=O)[O-])cc12	11	45*	-4	6
Nc1cc(Cl)ccc1N1CCCCC1	2	0	-1	0
COc1ccc(Cc2nnc(NC(=O)Cc3cccs3)s2)cc1OC	6	37*	-6	-2
Cc1ccc2[nH]c3c(=O)n(CC(=O)NCc4ccco4)ncc3c2c1	5	36*	-1	1
Cc1ccc(Nc2nc(CSc3nnc(-c4cccnc4)n3-c3ccccc3C)cs2)cc1	1	4	-1	47*
COC(=O)C1=C(C)N(C)C(=O)NC1c1cc2c(cc1[N+](=O)[O-])OCO2 (stereo unspecified)	8	36*	4	2
Nc1ccccc1SSc1ccccc1N	3	-15	8	2
S=c1[nH]nc(-c2n[nH]c3c2CCC3)n1N=Cc1c2ccccc2cc2ccccc12	3	·	·	·
